These results are taken from ChEMBL document CHEMBL1158126, “Sodwanone and yardenone triterpenes from a South African species of the marine sponge Axinella inhibit hypoxia-inducible factor-1 (HIF-1) activation in both breast and prostate tumor cells” (J Nat Prod, 2006).

SMILES strings stand for the structures. Some results are limits rather than exact numbers.

One may read the IC50 as the point on the concentration scale where inhibition reaches its midpoint. A lower IC50 goes with higher potency.

Test [1] concerns the target T1, Hypoxia inducible factors; HIF-1-alpha, HIF-2-alpha (Homo sapiens, UniProt Q16665+Q99814). The test is described as follows: Inhibition of hypoxia-induced HIF1 activation in human T47D cells by reporter gene assay. The format is cell-based. The gist of the method: (§1)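 Luciferase reporter cells (T47D or PC-3) transfected, treated with compound and exposed to hypoxia (1% O2:5% CO2:94% N2). Normoxic comparison at 5% CO2:95% air. Compounds from 10 mM isopropanol stocks, tested up to 30 μM. Luciferase activity measured.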
In general terms: A reporter such as luciferase makes a cellular process visible.

A further test has as its system DU-145. The test is described as follows: Cytotoxicity against human DU145 cells after 48 hrs by neutral red assay. It counts as functional, cell-based. Conditions: DU-145, 48 h. In outline: (§2)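 Cells kept in DMEM/F12 with 10% FBS and antibiotics at 37° C, 5% CO2:95% air. Plated at 30,000 cells/well and grown 24 h. Compounds diluted in serum-free DMEM/F12 and added (n = 3). Incubated 48 h at 37° C under normoxia. Viability read by neutral red at OD540. % inhibition = 1 - OD540(treated)/OD540(control). Highest concentration tested 30 μM.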

Test [2] deals with T1, Hypoxia inducible factors; HIF-1-alpha, HIF-2-alpha. The test is described as follows: Inhibition of hypoxia-induced HIF1 activation in human PC3 cells by reporter gene assay. Conditions: pc-3. The format is cell-based. The gist of the method:
as §1

The target is the same in test [3]. The test is described as follows: Inhibition of 1,10 phenanthroline-induced HIF1 activation in human T47D cells by reporter gene assay. The format is cell-based. In outline: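 Transfected T47D luciferase reporter cells. HIF-1 induced with the hypoxia mimetic 1,10-phenanthroline at 10 μM. Compounds from 10 mM isopropanol stocks, tested up to 30 μM. HIF-1 activity read as luciferase activity.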

Another test has as its system MDA-MB-231. The test is described as follows: Cytotoxicity against human MDA-MB-231 cells after 48 hrs by neutral red assay. It counts as functional, cell-based. Conditions: MDA-MB-231, 48 h. The gist of the method: as §2
Another test deals with PC-3. The test is described as follows: Cytotoxicity against human PC-3 cells after 48 hrs by neutral red assay. It counts as functional, cell-based. Conditions: PC-3, 48 h. In outline:
as §2

Another test relates to T47D. The test is described as follows: Cytotoxicity against human T47D cells after 48 hrs by neutral red assay. It counts as functional, cell-based. The gist of the method:
as §2

`C[C@H]1CC[C@@H]2OC(C)(C)C(=O)CC[C@@]2(C)[C@@]12O[C@H]([C@@]1(C)CC[C@@H]3OC(C)(C)C(=O)CC[C@]31C)C[C@H]2O`: the IC50 (in test [1]; in the test with DU-145; in test [2]; in test [3]; in the test with MDA-MB-231; in the test with PC-3) was over 30 µM in each case. Further, the IC50 in the test with T47D is over 30 µM.

On to `C=C1CC[C@@H]2OC(C)(C)[C@H](O)CC[C@@]2(C)[C@@H]1CC[C@]1(O)[C@@H](C)CC[C@@H]2OC(C)(C)C(=O)CC[C@]21C`, for which the IC50 in test [1] is 25 µM; in the test with DU-145, over 30 µM; in test [2], over 30 µM; in test [3], over 30 µM; in the test with MDA-MB-231, over 30 µM; in the test on PC-3 it was over 30 µM. In addition, in the test on T47D, the IC50 was over 30 µM.

With `C=C1CC[C@@H]2OC(C)(C)[C@H](OC(C)=O)CC[C@@]2(C)[C@@H]1CC[C@]1(O)[C@@H](C)CC[C@@H]2OC(C)(C)C(=O)CC[C@]21C`, the half-inhibitory concentration (IC50) in test [1] was 20 µM; in the test with DU-145, over 30 µM; in test [2], over 30 µM; in test [3], over 30 µM; with MDA-MB-231, over 30 µM; in the test on PC-3, over 30 µM. In the test on T47D, this compound registered a half-inhibitory concentration (IC50) of 22 µM.

With `CC1=C(CCC2=C(C)C(=O)C(O)=C3C(C)(C)C(=O)CC[C@]23C)[C@]2(C)CCC(=O)C(C)(C)O[C@H]2CC1` [10,11-DIHYDROSODWANONE B], the IC50 in test [1] was 20 µM; in the test with DU-145 it was over 30 µM; in test [2] it was over 30 µM; in test [3], 30 µM; in the test on MDA-MB-231, over 30 µM; in the test with PC-3, over 30 µM. Further, in the test with T47D, the half-maximal inhibitory concentration (IC50) is over 30 µM.

`CC1=C(CC[C@H]2[C@]3(C)CCC(=O)C(C)(C)O[C@H]3CC[C@]2(C)O)[C@@]2(C)CCC(=O)C(C)(C)C2=C(O)C1=O` [SODWANONE A]: the half-maximal inhibitory concentration (IC50) is 20 µM in test [1]; over 30 µM in the test on DU-145; over 30 µM in test [2]; over 30 µM in test [3]; over 30 µM with MDA-MB-231; over 30 µM in the test on PC-3. The compound also gave an IC50 in the test on T47D of over 30 µM.

In the case of `CC1=C(CC[C@@H]2[C@H](C)CC[C@@H]3OC(C)(C)C(=O)CC[C@]32C)[C@@]2(C)CCC(=O)C(C)(C)C2=C(O)C1=O` [SODWANONE B], the IC50 (in test [1]; with DU-145; in test [2]; in test [3]; in the test with MDA-MB-231; in the test with PC-3) was over 30 µM throughout. The same compound registered an IC50 in the test with T47D of over 30 µM.

With `CC1=C(CCC2=C(C)CC[C@@H]3OC(C)(C)[C@H](O)CC[C@@]23C)[C@]2(C)CCC(=O)C(C)(C)O[C@H]2CC1` [SODWANONE T], the IC50 in test [1] was 20 µM; with DU-145, over 30 µM; in test [2] it was over 30 µM; in test [3], 20 µM; in the test with MDA-MB-231, over 30 µM; with PC-3 it was over 30 µM. This compound yielded an IC50 in the test with T47D of over 30 µM.

Take `CC1=C(CCC23CCC(=O)C(C)(C)C2=C(O)C(=O)C(C)=C3C)[C@]2(C)CCC(=O)C(C)(C)O[C@H]2CC1` (stereo partly drawn) [SODWANONE U]: the half-maximal inhibitory concentration (IC50) (in test [1]; in the test with DU-145; in test [2]; in test [3]; in the test on MDA-MB-231; in the test on PC-3) was over 30 µM in each case. Further, in the test on T47D, the concentration for half-maximal inhibition (IC50) is over 30 µM.

With `C[C@H]1CC[C@@H]2OC(C)(C)[C@@H](O)CC=C2[C@@]1(C)CC[C@]1(C)[C@@H](C)CC[C@@H]2OC(C)(C)[C@@]3(O)CC[C@]21O3` [SODWANONE V], the 50% inhibitory concentration (IC50) is 15 µM in test [1]; over 30 µM with DU-145; 15 µM in test [2]; 15 µM in test [3]; 23 µM with MDA-MB-231; over 30 µM in the test with PC-3. The compound further displayed a half-inhibitory concentration (IC50) in the test with T47D of over 30 µM.

For the compound `CC(C)C(=O)CC[C@@]1(C)[C@@H]2CC[C@H](C)[C@@]1(CC[C@@]1(C)C3=CC[C@@H](O)C(C)(C)O[C@@H]3CC[C@H]1C)O2` [SODWANONE W], the IC50 (in test [1]; in the test on DU-145; with MDA-MB-231; with PC-3; in the test on T47D) was over 30 µM throughout.

For the compound `C[C@H]1CC[C@@H]2OC(C)(C)C(=O)CC[C@@]2(C)[C@]12CC[C@@H]([C@@]1(C)CC[C@@H]3OC(C)(C)C(=O)CC[C@]31C)O2` [YARDENONE], the 50% inhibitory concentration (IC50) (in test [1]; in the test on DU-145; in the test with MDA-MB-231; in the test on PC-3; in the test on T47D) was over 30 µM throughout.
